Assay results of several laboratories.
Target: Myosin light chain kinase, smooth muscle (MYLK, Homo sapiens, UniProt Q15746)

SMILES	assay	setting	remaining binding
O=C(c1ccc(Nc2nccc(-c3cc4ccccc4s3)n2)cc1)N1CCC(N2CCCC2)CC1	binding, competition with immobilised ligand	1 µM	61%
O=C(Nc1c[nH]nc1C(=O)NC1CCNCC1)c1cc(F)cc(F)c1	binding, competition with immobilised ligand	1 µM	100%
CN(CCCC(F)(F)F)c1nccc(-c2cnn3ncccc23)n1	binding	1 µM	100%
O=C(NCCCN1CCOCC1)c1ccc(Nc2ncc(Cl)c(-c3ccc(Cl)s3)n2)cc1	binding, competition with immobilised ligand	1 µM	89%
COc1cnc(Nc2cccc(S(N)(=O)=O)c2)nc1N1CCN(c2ccccc2)C(=O)C1	binding, competition with immobilised ligand	1 µM	97%
CN(C)c1ncc(F)c(-c2cnn3ncccc23)n1	binding	1 µM	98%
C[C@@H](c1ccc(-n2cnc3c(N)ncnc32)cc1)N1CCc2nn(C)c(Cc3ccccc3)c2C1=O	binding, competition with immobilised ligand	0.1 µM	94%
NS(=O)(=O)c1cc(NC(=O)C2(c3ccccc3Cl)CC2)ccc1Oc1cccc(Cl)c1	cell-free assay, competition with immobilised ligand	1 µM	72%
N[C@@H]1CCN(c2nccc(-c3cnn4ncccc34)n2)C1	binding	1 µM	100%
CCCCN(CCCC)C(=O)CN1C[C@H](c2cc(OC)c3c(c2)OCO3)[C@@H](C(=O)O)[C@@H]1CC(C)(C)CCC	cell-free assay, competition with immobilised ligand	1 µM	100%
CCN1CCN(Cc2ccc(C(=O)Nc3ccc(C)c(Oc4ccc5c(c4)CC(=O)N5)c3)cc2C(F)(F)F)CC1	binding, competition with immobilised ligand	1 µM	100%
CS(=O)(=O)N1CCCC(NC(=O)[C@H](CCC2CCCCC2)NC(=O)c2ccc(CNC(=O)c3cnc4ccccn34)cc2)C1 (some centres unmarked)	cell-free assay, competition with immobilised ligand	0.1 µM	100%
c1cnn2ncc(-c3ccnc(N4CCC45COC5)n3)c2c1	binding	1 µM	84%
COc1cccc(CNC(=O)c2nc3scc(COCc4ccc(C(=O)O)cc4)c3c(=O)[nH]2)c1	cell-free assay, competition with immobilised ligand	1 µM	100%
CN(C)c1nccc(-c2cnn3ncccc23)n1	binding	1 µM	63%
O=C(c1ccc(Nc2ncc(Cl)c(-c3ccc(Cl)s3)n2)cc1)N1CCC(N2CCCC2)CC1	binding, competition with immobilised ligand	1 µM	66%
CC(=O)c1c(NS(C)(=O)=O)c2cc(-c3ccc(Cl)cc3)c(-c3ccc(Cl)cc3Cl)nc2n(C)c1=O	cell-free assay, competition with immobilised ligand	1 µM	93%
c1cncc(-c2cccc(Nc3nccc(NC4CCCCC4)n3)c2)c1	binding, competition with immobilised ligand	10 µM	62%
CC1CCCN1c1nccc(-c2cnn3ncccc23)n1 (centres unmarked)	binding	1 µM	97%
C[C@@]1(Cc2ccc(C#N)cc2)C(=O)N(c2cc(Cl)cc(Cl)c2)c2ncc(C(=O)NC3(c4nc(C5CCC5)no4)CC3)n21	cell-free assay, competition with immobilised ligand	1 µM	100%
